Active and inactive are the calls of the source. The calls are words filed in the database; no cut-off is given here.
Assays:
CAL-27 [1] = experiment: Induction of apoptosis in human CAL-27 cells at 2.5 uM incubated for 48 hrs by annexin-V FITC and PI staining based flow cytometric analysis; assay type: functional, cell-based
Outline: (§1)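 Cells at 1 × 10^5 per mL exposed to 2.5 μM compound for 48 h at 37 °C in 5% CO2, with 10 μM staurosporine as positive control. Cells stained 5 min at room temperature with annexin V-FITC (488/530) and PI (488/575) in binding buffer; 10 000 events recorded by flow cytometry. Mean ± SD of at least three experiments; ANOVA with Bonferroni post-test.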

CAL-27 [2] = experiment: Cytotoxicity against human CAL-27 cells assessed as reduction in cell viability measured after 48 hrs by MTT assay; assay type: functional, cell-based; conditions: CAL-27, 48 h
Outline: (§2)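 Cells seeded at 1 × 10^4 per well and left 24 h, then exposed to increasing concentrations for 24, 48 or 72 h. After two PBS washes, 0.5 mg/mL MTT applied for 2 h. Formazan dissolved in DMSO and absorbance read at 570 nm. IC50 taken from a variable-slope dose–response curve.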

HEp-2 [3] = experiment: Cytotoxicity against human HEp-2 cells assessed as reduction in cell viability measured after 48 hrs by MTT assay; assay type: functional, cell-based; conditions: HEp-2, 48 h; outline: as §2
SCC-15 = experiment: Cytotoxicity against human SCC-15 cells assessed as reduction in cell viability measured after 48 hrs by MTT assay; assay type: functional, cell-based; conditions: SCC-15, 48 h; outline: as §2
[4] = Cytotoxicity against human OKF-6/TERT cells assessed as reduction in cell viability measured after 48 hrs by MTT assay; assay type: cell-based; conditions: OKF6, 48 h; outline: as §2
[5] = Selectivity index, ratio of IC50 for human OKF-6/TERT cells to IC50 for human CAL27 cells after 48 hrs by MTT assay; assay type: toxicity; conditions: OKF-6/TERT cells versus CAL27 cells, read-out: Ratio IC50
Outline: (§3)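 Selectivity index at 48 h is the ratio of the OKF-6/TERT IC50 to the tumour-line IC50. Each IC50 comes from a sigmoidal, variable-slope dose–response curve of the MTT viability assay (1 × 10^4 cells per well, 48 h exposure, absorbance at 570 nm).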

[6] = Selectivity index, ratio of IC50 for human OKF-6/TERT cells to IC50 for human HEp-2 cells after 48 hrs by MTT assay; assay type: toxicity; conditions: OKF-6/TERT cells versus HEp-2 cells; outline: as §3
[7] = Selectivity index, ratio of IC50 for human OKF-6/TERT cells to IC50 for human SCC-15 cells after 48 hrs by MTT assay; assay type: toxicity; conditions: OKF-6/TERT cells versus SCC-15 cells; outline: as §3
CAL-27 [8] = experiment: Anticlonogenic activity against human CAL-27 cells assessed as reduction in colony formation incubated for 24 hrs followed supplementation with fresh medium without compound measured after 120 hrs by colony formation assay; assay type: functional, cell-based
Outline: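 Cal-27 cells, 1 × 10^3 per well, grown 24 h at 37 °C in 5% CO2, then exposed 24 h to a range of concentrations. Medium then replaced with compound-free medium and growth continued 120 h. Colonies stained 30 min with crystal violet (0.5% in methanol), photographed and counted. Three independent experiments; ANOVA with Bonferroni post-test.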

CAL-27 [9] = experiment: Induction of mitochondrial uncoupling in human CAL-27 cells assessed as oxygen consumption rate measured by Clark-type oxygen electrode method; conditions: Mitochondria, dose microM 10-50
Outline: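 Polarographic Clark-electrode assay on 5 × 10^6 trypsinised Cal-27 cells (cultured to 80% confluence). Cells held in 0.6 mL PBS, pH 7.4, at 25 °C with 8.3 mM L-glutamine. Respiration first inhibited with 2.5 μg/mL oligomycin, then compound added at increasing concentrations. OCR compared with full uncoupling by 0.133 μM CCCP.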

HEp-2 [10] = experiment: Induction of apoptosis in human Hep-2 cells at 2.5 uM incubated for 48 hrs by annexin-V FITC and PI staining based flow cytometric analysis; assay type: functional, cell-based; outline: as §1
CAL-27 [11] = experiment: Induction of apoptosis in human CAL-27 cells assessed as increase in caspase 3 activity at 2.5 to 5 uM incubated for 24 hrs by flow cytometry; assay type: functional, cell-based; conditions: dose 2.5 µM
Outline: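 Cal-27 cells seeded at 5 × 10^5 per well and grown 24 h at 37 °C, then exposed to two concentrations for 24 h. Cells fixed and permeabilised 30 min at 4 °C in the dark, stained 30 min with PE anti-active caspase-3 antibody, and read by flow cytometry at 488 ex/617 em.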

HEp-2 [12] = experiment: Induction of mitochondrial membrane potential loss in human Hep-2 cells at 2.5 to 30 uM by flow cytometry; conditions: dose microM 2.5-30
CAL-27 [13] = experiment: Induction of mitochondrial membrane potential loss in human CAL-27 cells at 2.5 to 30 uM by flow cytometry; conditions: dose microM 2.5-30
CAL-27 [14] = experiment: Decrease in intracellular ATP levels in human CAL-27 cells at 10 to 50 uM incubated for 4 hrs by CellTiter-Glo luminescent assay; conditions: dose microM 10-50, time 4.0 hrs
HEp-2 [15] = experiment: Decrease in intracellular ATP levels in human Hep-2 cells at 10 to 50 uM incubated for 4 hrs by CellTiter-Glo luminescence assay; conditions: dose microM 10-50, time 4.0 hrs
CAL-27 [16] = experiment: Uncoupling of mitochondrial oxidative phosphorylation in human CAL-27 cells assessed as increase in oxygen consumption rate by Clark electrode based assay; conditions: Mitochondria

Activity (CAL-27 [9])	Activity (CAL-27 [16])	SMILES	Activity (CAL-27 [1])	IC50 (CAL-27 [2]) [µM]	IC50 (HEp-2 [3]) [µM]	IC50 (SCC-15) [µM]	IC50 [4] [µM]	selectivity ratio at 48 h [5]	selectivity ratio at 48 h ([6]; read-out: Ratio IC50)	selectivity ratio at 48 h ([7]; read-out: Ratio IC50)	Activity (CAL-27 [8])	Activity (HEp-2 [10])	Activity (CAL-27 [11])	Activity (HEp-2 [12])	Activity (CAL-27 [13])	Activity (CAL-27 [14])	Activity (HEp-2 [15])	selectivity ratio at 48 h [6]	selectivity ratio at 48 h [7]
Dose-dependent effect	–	O=C(OCCCCCCCCCC[P+](c1ccccc1)(c1ccccc1)c1ccccc1)c1cc(O)ccc1O	Active	2.2	5.66	2.7	13.2	6	2.3	4.9	Dose-dependent effect	Active	Active	Active	Active	Active	Active	–	–
Dose-dependent effect	Active	O=C(OCCCCCCCCCC[P+](c1ccccc1)(c1ccccc1)c1ccccc1)c1ccccc1O	Active	2.3	4.28	3.2	12.7	5.5	3	4	Dose-dependent effect	Active	Active	Active	Active	–	Active	–	–
Dose-dependent effect	–	O=C(OCCCCCCCCCC[P+](c1ccccc1)(c1ccccc1)c1ccccc1)c1cccc(O)c1O	Active	1.6	8.28	2.9	7.5	4.7	–	–	Dose-dependent effect	Active	Active	Active	Active	Active	Active	2.3	4.9
Dose-dependent effect	Active	O=C(OCCCCCCCCCC[P+](c1ccccc1)(c1ccccc1)c1ccccc1)c1cc(O)c(O)c(O)c1	Active	3.4	12.5	3	13.1	3.8	1	4.4	Dose-dependent effect	Active	Active	Active	Active	–	Active	–	–
